MC4R ag barr: agonists of human melanocortin 4 receptor (MC4R) beta-arrestin; U2OS MC4R beta-arrestin complementation, luminescence; percent of melanotan II response, DMSO zero; activation, % at 8.9 µM; P32245; 0.98% of 360,000 active;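 active = activation above a per-plate cutoff, the mean activation of sample wells on that plate plus 3 SD, cut at about 8% in these data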
MC4R antagonist: blocks human MC4R cAMP signaling | 0.48% of 360,000 active | inhibition, % at 6.5 µM | MC4R-expressing cells, MTII-stimulated cAMP, LANCE TR-FRET | P32245;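 active = inhibition above its plate's cutoff, the mean of tested wells on that plate plus 3 SD, cut at about 29% in these data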;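 also: 0% = Melanotan II alone and 100% = Melanotan II plus saturating MCL0020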
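system = U2OS cells with stable human MC4R expression | also added = Melanotan II challenge after compound preincubation | dosing = one concentration, 6.5 µM nominal | incubation = compound 30 min, challenge 1 h, detection 1 h | measured by = TR-FRET with Eu-cAMP and labeled anti-cAMP, 671 nm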
beta cell repl: induces beta-cell replication in MIN6 cells | MIN6 cells proliferation, ATPlite luminescence, 48 h; cells starved in 0.2% serum; 100% = growth in 10% serum | proliferation, % at 10 µM | 0.29% of 330,000 active | AID 2380;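 active = compounds whose signal lies at least 3.5 SD above the mean of all wells on their plate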;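 also: 0% = DMSO-treated cells in low-serum medium and 100% = 10% serum control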
NOD2 RIPK2 PPI: inhibitors of human NOD2-RIPK2 interaction | 0.38% of 360,000 active | CHO BLA complementation NOD2-RIPK2, CCF4 ratio | AID 624267 | O43353 | inhibition, % at 4.98 µM; in the data active = inhibition above about 21%;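 also: 0% = vehicle only and 100% = reference blocker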
Target sequence (O43353 whole entry, looked up): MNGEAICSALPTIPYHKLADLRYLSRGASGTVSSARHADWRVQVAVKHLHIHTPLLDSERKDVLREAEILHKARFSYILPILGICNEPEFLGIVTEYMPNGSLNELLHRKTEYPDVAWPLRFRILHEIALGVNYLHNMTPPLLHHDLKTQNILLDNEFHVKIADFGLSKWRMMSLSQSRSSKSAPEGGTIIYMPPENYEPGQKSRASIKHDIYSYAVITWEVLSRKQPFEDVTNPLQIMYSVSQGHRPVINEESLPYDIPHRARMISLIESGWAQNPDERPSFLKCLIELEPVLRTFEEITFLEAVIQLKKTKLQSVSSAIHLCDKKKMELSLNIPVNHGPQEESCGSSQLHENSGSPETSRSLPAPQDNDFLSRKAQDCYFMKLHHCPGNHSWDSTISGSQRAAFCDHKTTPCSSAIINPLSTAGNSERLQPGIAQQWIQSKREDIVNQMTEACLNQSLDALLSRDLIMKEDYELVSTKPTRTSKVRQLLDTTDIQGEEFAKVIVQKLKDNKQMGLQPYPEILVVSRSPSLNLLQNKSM
TLR9-MyD88 inh: blocks human TLR9 binding to MyD88; Q9NR96+Q99836; CHO BLA complementation TLR9-MyD88, CCF4 FRET ratio; inhibition, % at 4.98 µM; 0.21% of 340,000 active; AID 504734;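 active = inhibition above the mean over all tested compounds plus 3 SD, cut at about 21% in these data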;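 also: 0% = DMSO only wells and 100% = clavulanate BLA inhibitor control wells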
TLR4 MyD88 comp: inhibitors of human TLR4-MyD88 binding; 0.18% of 200,000 active; HeLa CL3-4 TLR4/MyD88 BLA complementation, FRET ratio; inhibition, % at 8.4 µM; in the data active = inhibition above about 25%;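 also: 0% = vehicle and 100% = reference inhibitor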
cAMP nonselect: counter-screen for MC4R antagonists: nonselective cAMP signaling inhibitors; AID 602193; parental U2OS, forskolin cAMP, LANCE TR-FRET; 26% of 1,600 active; shares compounds with MC4R antagonist; inhibition, % at 6.5 µM;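 active = mean inhibition over triplicates above the low-control well mean plus 3 SD, set per campaign, cut at about 13% in these data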;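 also: signal is single emission at 671 nm which falls as cellular cAMP rises; 0% = forskolin-stimulated wells and 100% = buffer without forskolin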
MC4R antag conf: human MC4R cAMP antagonism confirmation; 27% of 1,600 active; inhibition, % at 6.5 µM; shares compounds with MC4R antagonist; MC4R-expressing cells, MTII-stimulated cAMP, TR-FRET; in the data active = inhibition above about 29%;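 also: 0% = agonist stimulated wells alone and 100% = agonist stimulated wells plus saturating reference antagonist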
* = called active by the depositor; nt = no result given. Only some compounds are listed: those with a hit (about 2.1% of all), similar ones and a draw of the others.

SMILES | MC4R ag barr | MC4R antagonist | beta cell repl | NOD2 RIPK2 PPI | TLR9-MyD88 inh | TLR4 MyD88 comp | cAMP nonselect | MC4R antag conf
COc1cc(OC)cc(C(=O)Nc2nc3ccc(S(C)(=O)=O)cc3s2)c1 | -3 | 34* | -4 | -4 | 8 | 5 | -2 | -5
O=C(C#Cc1ccccc1)c1ccccc1 | -1 | 51* | nt | 11 | 13 | nt | 29* | 36*
Cc1cnc(NC(=O)Cc2ccccc2Cl)s1 | 0 | 30* | -1 | 1 | -7 | nt | -1 | -6
Cc1ccnc2nc(C(=O)OCC(=O)N3CCc4ccccc43)nn12 | -1 | 34* | 0 | -6 | 3 | 1 | -6 | -10
CCOC(=O)CC(=O)NC(C)(C)CCCCC(C)(C)NC(=O)CC(=O)OCC | 0 | 29* | -4 | -1 | -6 | nt | -3 | 1
COc1ccc(C(=O)NCC(=O)NCC(=O)OCC(=O)c2ccc(Br)cc2)cc1 | -3 | 20 | -1 | 3 | -11 | nt | nt | nt
COc1cccc(Nc2nc(-c3sc(C)nc3C)cs2)c1 | 1 | 29* | -2 | 7 | -2 | nt | 0 | 6
O=C(COc1ccccc1)N1CCN(C(=O)c2ccc([N+](=O)[O-])cc2)CC1 | -1 | 2 | -3 | -3 | -3 | -5 | nt | nt
CSCCC(NC(=O)c1ccc([N+](=O)[O-])cc1Cl)C(=O)OC1CCCCC1=O (centres undefined) | 0 | 31* | -1 | -3 | -7 | nt | 14* | 39*
CSc1ccccc1NC(=O)CSc1nnc(Cc2ccccc2)o1 | -1 | 8 | 0 | -5 | -2 | nt | nt | nt
N#CC1(NC(=O)CN2C(=O)c3ccccc3C2=O)CCCCC1 | -2 | 1 | -2 | -6 | 0 | nt | nt | nt
COc1cc(-c2cc(C(=O)Nc3ccc(C)c(S(=O)(=O)N4CCOCC4)c3)c3ccccc3n2)cc(OC)c1OC | 0 | 32* | -1 | -2 | -11 | nt | 4 | 13
CCOc1cc(/C=C2\N=C(C)OC2=O)cc(Br)c1OCC(=O)OC | -1 | 44* | -1 | -2 | -2 | 3 | -3 | -13
CCCC1NC(=O)c2cccnc2-n2c1nc1ccc(OC)cc1c2=O (centres undefined) | 0 | 7 | nt | 5 | 3 | nt | nt | nt
COc1ccc(-c2csc(NC(=O)CSc3nnnn3C)n2)cc1OC | -3 | -5 | 6 | -6 | 2 | nt | nt | nt
COC(=O)C1=NN(c2ccc(C)cc2)C2C(=O)N(c3ccccc3OC)C(=O)C12 (centres undefined) | 1 | 6 | -1 | -11 | -4 | nt | nt | nt
C(=N\NC1=Nc2cccc3cccc1c23)/c1cccnc1 | -2 | 2 | -2 | 10 | -1 | 8 | nt | nt
COc1cc(SC#N)ccc1N=Cc1c(C)[nH]n(-c2ccc(Cl)cc2)c1=O | 0 | 5 | -1 | -5 | -5 | -9 | nt | nt
O=C(Nc1nnc(-c2ccccc2)s1)c1ccccc1O | 1 | 31* | -4 | -3 | -3 | nt | 0 | -2
CC1CN(S(=O)(=O)c2ccc(C(=O)N3c4ccccc4CC3C)cc2)CC(C)O1 (centres undefined) | -1 | 29* | -2 | 11 | -5 | nt | -2 | -18
O=C(CCC1CCCN(Cc2ccc3c(c2)OCCO3)C1)NCc1ccccc1F (centres undefined) | -3 | 29* | 4 | -3 | 0 | nt | -2 | 2
CCSc1nc2c(c(=O)[nH]c(=O)n2C)n1C/C=C(/C)Cl | 1 | -5 | 4 | -5 | 4 | 4 | nt | nt
CCNC(=O)COC(=O)c1cc(S(=O)(=O)N2CCCc3ccccc32)ccc1Cl | 1 | 33* | 1 | -7 | 6 | nt | 25* | 41*
COc1cccc(Oc2nnnn2-c2ccccc2)c1 | 0 | 2 | -2 | -125 | -5 | 10 | nt | nt
COc1ccccc1NCC(=O)N/N=C(\C)c1cccs1 | 2 | 40* | 1 | 5 | 2 | 11 | 2 | 10
SMILES | MC4R ag barr | MC4R antagonist | beta cell repl | NOD2 RIPK2 PPI | TLR9-MyD88 inh | TLR4 MyD88 comp | cAMP nonselect | MC4R antag conf
COc1ccc(-n2c(CN3CCN(c4ccccn4)CC3)nc3ccc([N+](=O)[O-])cc3c2=O)c(OC)c1 | -1 | 38* | 0 | -5 | 0 | 1 | 1 | 7
CSCc1ccc(C(=O)Nc2ccc(C(N)=O)cc2)cc1 | 0 | 31* | -2 | 9 | 0 | 1 | -4 | -12
CN(C(=O)COC(=O)CCC1CCCCC1)c1c(N)n(Cc2ccccc2)c(=O)[nH]c1=O | -4 | 7 | -3 | 5 | -1 | nt | nt | nt
CCN(CC(=O)Nc1c(F)cccc1F)C(=O)CCNC(=O)c1ccc([N+](=O)[O-])cc1 | -3 | 1 | 0 | 1 | 1 | nt | nt | nt
CCOC(=O)CSc1nc2ccc(Nc3nc(N4CCOCC4)nc(N4CCOCC4)n3)cc2s1 | -1 | 30* | -6 | 6 | 7 | 5 | -16 | 27
O=C(c1ccccc1)n1c(=O)cc[nH]c1=O | 1 | 2 | 1 | -6 | -7 | nt | nt | nt
NC(Cc1ccccc1)c1csc(NC(=O)Nc2ccccc2Oc2ccccc2)n1 (centres undefined) | 5 | 5 | nt | 5 | nt | nt | nt | nt
OCCC1CN(Cc2ccc3cccc(F)c3n2)CCN1Cc1ccccc1 (centres undefined) | 0 | 17 | -3 | -2 | -4 | nt | nt | nt
COc1ccccc1C1CC(=O)Oc2c(C(C)C)ccc(C)c21 (centres undefined) | 2 | 2 | nt | -7 | -13 | nt | nt | nt
N#Cc1c(SC(C(=O)O)c2ccccc2)nc2c(c1-c1cccs1)CCCC2 (centres undefined) | -1 | 31* | -4 | -10 | -5 | nt | 18* | 27
O=C(CCNC(=O)c1ccc([N+](=O)[O-])cc1)Nc1ccc(F)c(F)c1F | -1 | 32* | -3 | -4 | -5 | nt | 1 | 4
O=Nc1c(O)n(Cc2ccccc2)c2ccccc12 | 1 | 7 | 2 | 2 | 9 | nt | nt | nt
CCOC(=O)C1(Cc2cccc(F)c2)CCN(Cc2cnn(CC)c2)CC1 | 1 | 29* | -3 | -9 | -5 | -10 | 4 | 13
CCC(=O)Nc1nnc(SCC(=O)NC2CCCC2)s1 | 0 | 4 | 1 | 8 | -1 | nt | nt | nt
COc1ccccc1CN(C)C(=O)C(NC(=O)Cc1cccc2ccccc12)C(C)C (centres undefined) | 1 | 36* | -5 | 8 | -8 | nt | -9 | -1
O=C(CNC(=O)c1ccccc1)OCN1C(=O)c2ccccc2C1=O | 1 | 31* | nt | -2 | -2 | nt | 14* | 22
O=C(CN1CCN(Cc2ccccc2F)C1=O)NC1CCCC1 | 0 | 29* | -2 | -1 | 0 | -4 | -1 | -5
O=c1c(Cl)c(N2CCN(c3ccc(F)cc3)CC2)cnn1C12CC3CC(CC(C3)C1)C2 | 3 | 29* | -1 | 3 | 0 | 3 | -1 | 3
